From ChEMBL document CHEMBL2424550, “Discovery of cyclic sulfoxide hydroxyethylamines as potent and selective β-site APP-cleaving enzyme 1 (BACE1) inhibitors: structure based design and in vivo reduction of amyloid β-peptides” (Bioorg Med Chem Lett, 2013)

Key:
[1] = Lipophilicity, log P of the compound; assay type: physicochemical; conditions: octanol/water
[2] = Dissociation constant, pKa of the compound; assay type: physicochemical
How it was run: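 Measured by multi-wavelength UV spectroscopy across a linear pH gradient of 2–12 units.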

[3] = Apparent permeability of the compound in MDCK cells expressing human MDR1; assay type: ADME, cell-based, Canis lupus familiaris; conditions: dog
How it was run: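 Apparent permeability (Papp, […]) measured across MDR1-MDCK cell monolayers transfected with human MDR1.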

Brain [4] = assay: Drug level in APP51/16 transgenic female mouse brain at 100 umol/kg, po after 4 hrs; assay type: ADME, organism-based; conditions: in vivo
How it was run: (§1)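 APP51/16 transgenic mice received an oral suspension in water with 2% cremophor. Parent inhibitor measured 4 h post-dose in blood (nmol/mL) and brain (nmol/g).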

[5] = Drug level in APP51/16 transgenic female mouse blood at 100 umol/kg, po after 4 hrs; assay type: ADME, organism-based; conditions: whole blood, read-out: Drug uptake; how it was run: as §1
[6] = Clearance in mouse liver microsomes; assay type: ADME, Microsome; conditions: read-out: CLH
How it was run: (§2)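 Compounds incubated at 37 °C with human or mouse liver microsomes.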

[7] = Clearance in human liver microsomes; assay type: ADME, Microsome; conditions: read-out: CLH; how it was run: as §2
Brain [8] = assay: Drug level in APP51/16 transgenic male mouse brain at 180 umol/kg, po after 4 hrs; assay type: ADME, organism-based; conditions: in vivo
How it was run: (§3)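 Inhibitor given orally to APP51/16 transgenic mice as a suspension in water with 2% cremophor; ritonavir (12.5 mg/kg po, 0.5 h before inhibitor) where noted. Blood concentration (nmol/mL) and brain concentration (nmol/g) determined 4 h after dosing.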

[9] = Drug level in APP51/16 transgenic male mouse blood at 180 umol/kg, po after 4 hrs; assay type: ADME, organism-based; conditions: whole blood, read-out: Drug uptake; how it was run: as §3
[10] = Bioavailability in mouse; assay type: ADME, organism-based; conditions: in vivo
[11] = Clearance in mouse; assay type: ADME, organism-based; conditions: in vivo
Brain [12] = assay: Drug level in APP51/16 transgenic male mouse brain at 60 umol/kg, po after 4 hrs; assay type: ADME, organism-based; conditions: in vivo; how it was run: as §3
Brain [13] = assay: Drug level in APP51/16 transgenic male mouse brain at 100 umol/kg, po after 4 hrs; assay type: ADME, organism-based; conditions: in vivo; how it was run: as §3
[14] = Drug level in APP51/16 transgenic male mouse blood at 100 umol/kg, po after 4 hrs; assay type: ADME, organism-based; conditions: whole blood, read-out: Drug uptake; how it was run: as §3
[15] = Drug level in APP51/16 transgenic male mouse blood at 60 umol/kg, po after 4 hrs; assay type: ADME, organism-based; conditions: whole blood, read-out: Drug uptake; how it was run: as §3

Row | Compound | logP [1] | Papp [3] | microsomal CLint [6] | microsomal CLint [7] | further results
1 | CC(C)(C)c1cccc(CN[C@H]2CS(=O)(=O)C[C@@H](Cc3cc(F)c(N)c(OC(C(F)(F)F)C(F)(F)F)c3)[C@@H]2O)c1 | 5.1 | 4 ×10⁻⁶ cm/s |  |  | pKa [2]: 5.7
2 | [2H]C([2H])(N[C@H]1C[S@+]([O-])C[C@@H](Cc2cc(F)c(N)c(O[C@H](COC)C(F)(F)F)c2)[C@@H]1O)c1cccc(C(C)C)c1 | 3.7 |  | 660 µL/min/mg | 600 µL/min/mg | Drug uptake (Brain [4]): 0.3 nmol/g; concentration at 4 h [5]: 1500 nM
3 | COC[C@@H](Oc1cc(C[C@@H]2C[S@@+]([O-])C[C@H](N[C@H](C)c3cccc(C(C)(C)C)c3)[C@H]2O)cc(F)c1N)C(F)(F)F |  | 17 ×10⁻⁶ cm/s | 730 µL/min/mg | 600 µL/min/mg | Drug uptake (Brain [4]): 0.7 nmol/g; concentration at 4 h [5]: 5400 nM
4 | COC[C@@H](Oc1cc(C[C@@H]2C[S@@+]([O-])C[C@H](NCc3cc(C(C)(C)C)ccc3F)[C@H]2O)cc(F)c1N)C(F)(F)F | 4.1 | 24 ×10⁻⁶ cm/s | 580 µL/min/mg | 400 µL/min/mg | 
5 | COC[C@@H](Oc1cc(C[C@@H]2C[S@@+]([O-])C[C@H](NCc3cccc(C(C)(C)CO)c3)[C@H]2O)cc(F)c1N)C(F)(F)F | 3.4 | 10 ×10⁻⁶ cm/s | 210 µL/min/mg | 80 µL/min/mg | 
6 | COC[C@@H](Oc1cc(C[C@@H]2C[S@@+]([O-])C[C@H](NCc3cccc(C(C)(C)O)c3)[C@H]2O)cc(F)c1N)C(F)(F)F |  | 8 ×10⁻⁶ cm/s | 150 µL/min/mg | 40 µL/min/mg | 
7 | COC[C@@H](Oc1cc(C[C@@H]2C[S@@+]([O-])C[C@H](NCc3cccc(OC(C)C)c3)[C@H]2O)cc(F)c1N)C(F)(F)F | 3.6 | 21 ×10⁻⁶ cm/s | 190 µL/min/mg | 280 µL/min/mg | 
8 | COC[C@@H](Oc1cc(C[C@@H]2C[S@@+]([O-])C[C@H](NCc3cccc(OC(F)(F)F)c3)[C@H]2O)cc(F)c1N)C(F)(F)F | 3.7 | 31 ×10⁻⁶ cm/s | 180 µL/min/mg | 300 µL/min/mg | 
9 | COC[C@@H](Oc1cc(C[C@@H]2C[S@@+]([O-])C[C@H](NCc3cnn(CC(C)(C)C)c3)[C@H]2O)cc(F)c1N)C(F)(F)F | 2.9 | 10 ×10⁻⁶ cm/s | 380 µL/min/mg | 140 µL/min/mg | 
10 | COC[C@@H](Oc1cc(C[C@@H]2C[S@@+]([O-])C[C@H](NCc3cc(CC(C)(C)C)on3)[C@H]2O)cc(F)c1N)C(F)(F)F | 3.1 | 19 ×10⁻⁶ cm/s | 510 µL/min/mg | 580 µL/min/mg | pKa [2]: 4.9
11 | COC[C@@H](Oc1cc(C[C@@H]2C[S@@+]([O-])C[C@H](NCc3cc(C(C)(C)C)ccn3)[C@H]2O)cc(F)c1N)C(F)(F)F | 3.5 | 19 ×10⁻⁶ cm/s | 400 µL/min/mg | 140 µL/min/mg | 
12 | CC(C)(C)c1cccc(CN[C@H]2C[S@+]([O-])C[C@@H](Cc3cc(F)c(N)c(OC(C(F)(F)F)C(F)(F)F)c3)[C@@H]2O)c1 | 5.2 | 18 ×10⁻⁶ cm/s |  |  | Drug uptake (Brain [8]): 0.8 nmol/g; concentration at 4 h [9]: 0.9 µM; bioavailability [10]: 14%; clearance [11]: 129 mL/min/kg; pKa [2]: 6.7
13 | CC(C)(C)c1cccc(CN[C@H]2C[S@@+]([O-])C[C@@H](Cc3cc(F)c(N)c(OC(C(F)(F)F)C(F)(F)F)c3)[C@@H]2O)c1 | 4.9 | 11 ×10⁻⁶ cm/s |  |  | 
14 | COc1cc(C[C@@H]2C[S@@+]([O-])C[C@H](NCc3cccc(C(C)(C)C)c3)[C@H]2O)cc(F)c1N | 3.5 | 22 ×10⁻⁶ cm/s |  |  | 
15 | CC(C)(C)c1cccc(CN[C@H]2C[S@+]([O-])C[C@@H](Cc3cc(F)c(N)c(OCC(F)(F)F)c3)[C@@H]2O)c1 | 4.3 | 19 ×10⁻⁶ cm/s |  |  | Drug uptake (Brain [12]): 0.4 nmol/g; Drug uptake (Brain [13]): 0.7 nmol/g; Drug uptake (Brain [8]): 1.3 nmol/g; concentration at 4 h [14]: 2600 nM; concentration at 4 h [15]: 800 nM; concentration at 4 h [9]: 6.1 µM
16 | COC[C@@H](Oc1cc(C[C@@H]2C[S@@+]([O-])C[C@H](NCc3cccc(C(C)(C)C)c3)[C@H]2O)cc(F)c1N)C(F)(F)F | 3.9 | 18 ×10⁻⁶ cm/s | 480 µL/min/mg | 500 µL/min/mg | Drug uptake (Brain [12]): 0.1 nmol/g; Drug uptake (Brain [13]): 0.2 nmol/g; Drug uptake (Brain [8]): 0.7 nmol/g; concentration at 4 h [14]: 1000 nM; concentration at 4 h [15]: 300 nM; concentration at 4 h [9]: 3.8 µM
17 | CC(C)(C)c1cccc(CN[C@H]2C[S@+]([O-])C[C@@H](Cc3cc(F)c(N)c(O[C@H](CO)C(F)(F)F)c3)[C@@H]2O)c1 | 3.7 | 16 ×10⁻⁶ cm/s |  |  | 
18 | CC(C)(C)c1cccc(CN[C@H]2C[S@+]([O-])C[C@@H](Cc3cc(O)c(N)c(F)c3)[C@@H]2O)c1 |  | 9 ×10⁻⁶ cm/s |  |  | 
19 | COC[C@@H](Oc1cc(C[C@@H]2C[S+]([O-])C[C@H](N)[C@H]2O)cc(F)c1N)C(F)(F)F (stereo not given in full) |  |  | 180 µL/min/mg | 190 µL/min/mg | 
20 | [2H]C([2H])(N[C@H]1C[S@+]([O-])C[C@@H](Cc2cc(F)c(N)c(O[C@H](COC)C(F)(F)F)c2)[C@@H]1O)c1cccc(C(C)(C)C)c1 |  | 19 ×10⁻⁶ cm/s | 530 µL/min/mg | 600 µL/min/mg | Drug uptake (Brain [12]): 0.1 nmol/g; concentration at 4 h [15]: 400 nM
21 | COC[C@@H](Oc1cc(C[C@@H]2C[S@@+]([O-])C[C@H](NCc3cccc(C(C)C)c3)[C@H]2O)cc(F)c1N)C(F)(F)F | 3.7 | 20 ×10⁻⁶ cm/s | 550 µL/min/mg | 690 µL/min/mg | Drug uptake (Brain [4]): 0.2 nmol/g; concentration at 4 h [5]: 1600 nM
